Results on 1 compound are retold here after ChEMBL document CHEMBL1240422, “Design, synthesis and biological evaluation of 3,5-diaryl-isoxazoline/isoxazole-pyrrolobenzodiazepine conjugates as potential anticancer agents” (2010).

The source made the active and inactive calls. The calls are words filed in the database; no cut-off is given here.

What is called GI50 is the concentration giving 50% growth inhibition.

The test system of assay [1] is A-375. Nature of the assay: Cell cycle arrest in human A375 cells assessed as accumulation at G2/M phase at 4 uM after 24 hrs using propidium iodide staining by FACS. It counts as functional. The method in brief:
(§1)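 Treated A375 cells (24 h) were harvested with trypsin-EDTA and fixed in ice-cold 70% ethanol (4 °C, 30 min). After a PBS wash, they were incubated with 1 mg/mL RNase A (37 °C, 30 min) and stained with propidium iodide solution containing trisodium citrate and Triton X-100. DNA content was measured by flow cytometry on 20,000 events. Controls were DMSO-treated.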

Assay [2] relates to A-375. Nature of the assay: Induction of apoptosis in human A375 cells assessed as reduction in CDK2 protein level at 4 uM after 24 hrs by Western blotting. It is filed as functional, cell-based. The method in brief: (§2)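 A375 cells were treated for 24 h and lysed in ice-cold RIPA buffer (1% NP-40, 0.5% deoxycholate, 0.1% SDS, protease inhibitors). Protein was quantified by Bradford assay, and 30 µg/lane was run on 12% SDS-PAGE and transferred to PVDF. Membranes were blocked 2 h at RT in TBST with 5% blocker, incubated with primary antibody overnight at 4 °C, then with HRP secondary (1:2000, 1 h, RT). Detection was by chemiluminescence, with β-actin as loading control.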
(In general: In western blotting, separated proteins are transferred to a membrane and probed.)

Another assay relates to A2780. Nature of the assay: Anticancer activity against human A2780 cells after 48 hrs by SRB assay. The conditions noted are these: A2780, 48 h. It is filed as functional. The method in brief:
(§3)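 Grown in RPMI 1640 with 10% FBS and 2 mM L-glutamine at 37 °C, 5% CO2. Seeded at densities set by doubling time, then preincubated 24 h. Continuous 48 h drug exposure at four concentrations (0.1, 1, 10, 100), triplicate wells. Fixed with cold TCA (final 10%) at 4 °C, 60 min. Stained with 0.4% SRB in 1% acetic acid, eluted with 10 mM Tris base, read at 540/690 nm. Percent growth versus control wells.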

Assay [3] relates to A-375. Nature of the assay: Induction of apoptosis in human A375 cells assessed as increase in p53 protein level at 4 uM after 24 hrs by Western blotting. It counts as functional, cell-based. In outline: (§4)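 A375 cells treated 24 h, then lysed in ice-cold RIPA buffer (1% NP-40, 0.5% deoxycholate, 0.1% SDS, protease inhibitors). Protein was quantified by Bradford, and 30 µg per lane run on 12% SDS-PAGE and transferred to PVDF. Blots were blocked 2 h at RT in TBST with 5% blocking powder, probed with primary antibody overnight at 4 °C, then HRP secondary (1:2000, 1 h RT), and read by chemiluminescence against β-actin loading control.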

A further assay has as its system SiHa. Nature of the assay: Anticancer activity against human SiHa cells after 48 hrs by SRB assay. It is filed as functional. In outline:
(§5)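 Cells grown in RPMI 1640 with 10% FBS and 2 mM L-glutamine, plated at densities set by doubling time, and preincubated 24 h at 37 °C, 5% CO2. Compounds were tested at four concentrations (0.1, 1, 10, 100) in triplicate wells with 48 h continuous exposure. Cells were fixed with cold TCA (10% final, 60 min, 4 °C) and stained with 0.4% SRB in 1% acetic acid (20 min, RT). Dye was eluted with 10 mM Trizma base and read at 540 nm (690 nm reference). Percent growth is relative to control wells, plate by plate.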

Another assay has as its system KB. Nature of the assay: Anticancer activity against human KB cells after 48 hrs by SRB assay. It counts as functional. In outline:
as §3
For orientation: In SRB staining, fixed cells bind dye roughly in proportion to their protein.

For assay [4], the system named is A-375. The experiment in a line: Induction of apoptosis in human A375 cells assessed as caspase3 activation at 4 uM after 24 hrs by fluorimetry. It counts as functional, cell-based. The method in brief:
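Caspase-3 activity was measured by a fluorometric assay on lysates of treated and untreated A375 cells.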

For another assay, the system named is ZR-75-1. Nature of the assay: Anticancer activity against human ZR-75-1 cells after 48 hrs by SRB assay. The conditions noted are these: ZR-75-1, 48 h. It counts as functional. In outline:
as §5

The subject of assay [5] is A-375. The experiment in a line: Induction of apoptosis in human A375 cells assessed as increase in PPAR protein level at 4 uM after 24 hrs by Western blotting. It is filed as functional, cell-based. The method in brief: as §2
Assay [6] deals with A-375. The experiment in a line: Induction of apoptosis in human A375 cells assessed as increase in cytochromeC protein level at 4 uM after 24 hrs by Western blotting. It counts as functional, cell-based. In outline: as §4
Assay [7] concerns A-375. Nature of the assay: Cell cycle arrest in human A375 cells assessed as accumulation at G0/G1 phase at 4 uM after 24 hrs using propidium iodide staining by FACS. It counts as functional. In outline: as §1
The test system of assay [8] is A-375. Nature of the assay: Cell cycle arrest in human A375 cells assessed as accumulation at S phase at 4 uM after 24 hrs using propidium iodide staining by FACS. It counts as functional. The method in brief: as §1
In general terms: A flow cytometer gives signals particle by particle.

As to `COc1cc(C2=NOC(c3cc(OC)c(OC)c(OC)c3)C2)ccc1OCCCOc1cc2c(cc1OC)C(=O)N1CCC[C@H]1C=N2` (some centres not stated), the Activity is on record as 0.4% in the assay on A-375 [1], 98.5% with A-375 [7] and 1.1% in the assay with A-375 [8]. Also, the outcome in the assay on A-375 [2], in the assay on A-375 [3], in the assay on A-375 [4], in the assay on A-375 [5] and in the assay on A-375 [6] was Active. For the same compound, the GI50 with A2780, in the assay on SiHa, with KB and in the assay with ZR-75-1 was under 100 nM throughout.
